# Results pooled from the literature.
# Protocols differ between the studies behind these lines.
# ENO1: ENO1 (Candida albicans, UniProt P30575)
# Prolyl endopeptidase: Prolyl endopeptidase (Mus musculus, UniProt Q9QUR6)
# Oprm1: Mu-type opioid receptor (Oprm1, Rattus norvegicus, UniProt P33535)
# Sialidase-3: Sialidase-3 (Homo sapiens, UniProt Q9UQ49)
SMILES,target,effect on,mode,technique,setting,measurement,result
O=Nc1c(O)[nH]c(=O)[nH]c1=O,ENO1,enzyme activity,inhibitor,absorbance,,IC50,> 50 µM
COc1c2c(cc3c1-c1c(cc4c(c1OC)OCO4)C[C@H](C)[C@H](C)C3)OCO2,Prolyl endopeptidase,enzyme activity,inhibitor,fluorescence,,IC50,> 100 µM
C/C=C1/CN2CC[C@]34C(=C(C(=O)OC)[C@H]1C[C@H]23)Nc1ccc(I)cc14,Oprm1,ligand displacement,,radioligand,cell membranes,Ki,0.388 µM
COc1cc2c(cc1OC)CN(CCc1ccc(NC(=O)c3cccc4c(=O)c5cccc(OC)c5[nH]c34)cc1)CC2,"D(4) dopamine receptor (DRD4, Homo sapiens, UniProt P21917)",cell-free assay,,,,Ki,> 10 µM
CN1C(=O)CN=C(c2ccccc2F)c2cc([N+](=O)[O-])ccc21,"Aldo-keto reductase family 1 member C2 (AKR1C2, Homo sapiens, UniProt P52895)",enzyme activity,inhibitor,,,IC50,1.6 µM
CC(C)(C)CC(=O)N[C@H]1[C@H]([C@H](O)[C@H](O)CO)OC(C(=O)O)=C[C@@H]1O,Sialidase-3,enzyme activity,inhibitor,,,IC50,> 500 µM
O=C1CCCN1CP(=O)(O)O,ENO1,enzyme activity,inhibitor,absorbance,,IC50,> 50 µM
C/C=C1/CN2CC[C@]34C(=C(C(=O)OC)[C@H]1C[C@H]23)Nc1ccc(Br)cc14,Oprm1,ligand displacement,,radioligand,cell membranes,Ki,0.658 µM
C=CCc1ccc(O)c(-c2cc(CC=C)ccc2O)c1,Prolyl endopeptidase,enzyme activity,inhibitor,fluorescence,,IC50,> 100 µM
CCCCNC(=O)N[C@H]1[C@H]([C@H](O)[C@H](O)CO)OC(C(=O)O)=C[C@@H]1O,Sialidase-3,enzyme activity,inhibitor,,,IC50,> 500 µM
